From ChEMBL document CHEMBL5113556, “Benzo[d]isoxazole Derivatives as Hypoxia-Inducible Factor (HIF)-1α Inhibitors” (ACS Med Chem Lett, 2022) come the findings set out here.

Data set [1] concerns the target Hypoxia-inducible factor 1-alpha (Homo sapiens, UniProt Q16665). The data set is described as follows: Inhibition of HIF-1alpha (unknown origin) transcriptional activity expressed in HEK293T cells co-transfected with renilla and HRE-firelfly luciferase incubated for 24 hrs by dual luciferase reporter gene assay. The class given is cell-based. The method, boiled down:
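HEK293T cells were transfected for 24 h with HIF-1α (P2A), Renilla and HRE-firefly luciferase constructs, then exposed to test compounds for a further 24 h. The firefly signal (luciferin substrate) gave HIF-1 inhibition, normalized to the Renilla signal (coelenterazine substrate). Transcriptional activity was calculated by a formula given in the Supporting Information.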
Background: A reporter such as luciferase makes a cellular process visible.

Data set [2] has as its system HEK-293T. The data set is described as follows: Cytotoxicity against HEK293T cells at 50 uM. The class given is toxicity, cell-based. Particulars: human. The method, boiled down:
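Cytotoxicity was read from the Renilla signal of the dual-luciferase reporter run in HEK293T cells (24 h transfection, then 24 h compound exposure) at concentrations up to 50 μM.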

Data set [3] can be described thus: Downregulation of VEGF protein expression in HEK293T cells at 50 uM measured after 24 hrs under […] condition by Western blot analysis relative to control. Type of data set: functional, Homo sapiens, HEK-293T. For orientation: A western blot detects proteins with antibodies after separation by electrophoresis.
Data set [4] has as its system HEK-293T. The data set is described as follows: Downregulation of PDK1 mRNA expression in HEK293T cells measured after 24 hrs under hypoxia condition by RT-PCR analysis. The note with it: Homo sapiens, dose 0.01-50 µM, DDE = dose-dependent effect.
The test system of data set [5] is HEK-293T. The data set is described as follows: Downregulation of VEGF mRNA expression in HEK293T cells measured after 24 hrs under hypoxia condition by RT-PCR analysis. Particulars: Homo sapiens, dose 0.01-50 µM, DDE = dose-dependent effect.

Sequence of Hypoxia-inducible factor 1-alpha (Q16665 whole entry): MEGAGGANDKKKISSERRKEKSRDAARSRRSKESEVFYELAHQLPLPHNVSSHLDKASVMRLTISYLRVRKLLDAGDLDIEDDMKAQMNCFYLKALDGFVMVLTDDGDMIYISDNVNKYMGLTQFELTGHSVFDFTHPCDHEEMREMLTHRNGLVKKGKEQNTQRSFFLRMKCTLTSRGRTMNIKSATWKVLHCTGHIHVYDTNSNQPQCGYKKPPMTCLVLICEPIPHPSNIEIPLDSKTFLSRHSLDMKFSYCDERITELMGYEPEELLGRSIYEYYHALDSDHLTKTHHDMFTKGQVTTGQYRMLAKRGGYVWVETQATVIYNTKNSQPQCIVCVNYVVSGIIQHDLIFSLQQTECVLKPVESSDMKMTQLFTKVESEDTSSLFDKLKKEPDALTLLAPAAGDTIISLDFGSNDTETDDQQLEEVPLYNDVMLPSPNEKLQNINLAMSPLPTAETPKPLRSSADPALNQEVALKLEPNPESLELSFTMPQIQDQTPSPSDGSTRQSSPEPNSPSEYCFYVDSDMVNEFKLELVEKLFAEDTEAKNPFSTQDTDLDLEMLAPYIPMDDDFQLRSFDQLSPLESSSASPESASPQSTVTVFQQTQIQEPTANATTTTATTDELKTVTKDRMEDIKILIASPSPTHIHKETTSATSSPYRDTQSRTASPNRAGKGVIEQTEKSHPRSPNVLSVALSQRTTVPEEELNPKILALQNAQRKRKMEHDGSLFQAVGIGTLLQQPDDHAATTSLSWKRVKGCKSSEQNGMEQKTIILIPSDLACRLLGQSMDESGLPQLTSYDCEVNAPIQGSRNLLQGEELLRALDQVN

The term IC50 denotes the concentration that inhibits the measured activity by half. For the compound `O=C(Nc1cccc(Cl)c1)c1noc2ccccc12`, inhibition in data set [1] was half-maximal at 250 nM (IC50). In the data set on HEK-293T [2], the Activity entry was “Non-Toxic”.
`COc1cccc(NC(=O)c2noc3ccccc23)c1`: in data set [1], the midpoint of inhibition, the IC50, lay at 170 nM. The Activity result in the data set on HEK-293T [2] is given as “Non-Toxic”.
In the case of `O=C(Nc1noc2ccccc12)c1ccccc1`, in the data set on HEK-293T [2], the Activity result is recorded as “Non-Toxic”.
`O=C(NC1CCCCC1)c1noc2ccccc12` had a half-inhibitory concentration (IC50) in data set [1] of 5400 nM. In addition, the Activity entry with HEK-293T [2] is listed as “Non-Toxic”.
Regarding `O=C(NCc1ccccc1)c1noc2ccccc12`, the Activity result with HEK-293T [2] is on record as “Non-Toxic”.
In turn, `O=C(Nc1ccccc1)c1noc2ccccc12` returned an IC50 in data set [1] of 310 nM. For the same compound, in the data set with HEK-293T [2], the Activity result is “Non-Toxic”.
Turning to `CN(C)c1ccccc1NC(=O)c1noc2ccccc12`, in the data set on HEK-293T [2], the Activity result was “Non-Toxic”.
`O=C1CCCc2cc(NC(=O)c3noc4ccccc34)ccc21` yielded an IC50 in data set [1] of 640 nM. In addition, the Activity entry with HEK-293T [2] is recorded as “Non-Toxic”.
As for `O=C(c1noc2ccccc12)N1CCCCC1`, the Activity entry in the data set on HEK-293T [2] was “Non-Toxic”.
Take `CC(=O)c1ccc(NC(=O)c2noc3ccccc23)cc1`: the Activity in data set [3] was 20%; with HEK-293T [4] it was “Dde”; with HEK-293T [5], “Dde”; in the data set with HEK-293T [2], “Non-Toxic”. Further, in data set [1], the concentration for half-maximal inhibition (IC50) is 24 nM.
`O=C(Nc1ccccc1Cl)c1noc2ccccc12` registered a 50% inhibitory concentration (IC50) in data set [1] of 2300 nM. Further, the Activity result in the data set on HEK-293T [2] is given as “Non-Toxic”.
`O=C(Nc1ccccc1)c1ccon1`: the Activity result in the data set with HEK-293T [2] was “Non-Toxic”.
`O=C(Nc1cccc(-c2ccccc2)c1)c1noc2ccccc12` had a half-maximal inhibitory concentration (IC50) in data set [1] of 1700 nM. Further, the Activity result in the data set on HEK-293T [2] is given as “Non-Toxic”.
The like results for `O=C(Nc1ccccn1)c1noc2ccccc12` were, in that order, 940 nM and “Non-Toxic”.
Take `O=C(Nc1ccc2ccccc2c1)c1noc2ccccc12`: the midpoint of inhibition in data set [1], the IC50, lay at 75 nM. In the data set on HEK-293T [2], the Activity entry was “Non-Toxic”.
For `O=C(Nc1ccncc1)c1noc2ccccc12`, half-maximal inhibition in data set [1] (IC50) required 10000 nM. Also, in the data set with HEK-293T [2], the Activity entry is reported as “Non-Toxic”.
The compound `COC(=O)c1cccc(NC(=O)c2noc3ccccc23)c1` yielded an IC50 in data set [1] of 200 nM. Further, the Activity result with HEK-293T [2] is on record as “Non-Toxic”.
Regarding `CN(C)c1ccc(NC(=O)c2noc3ccccc23)cc1`, the Activity result in the data set with HEK-293T [4] was “Dde”; in the data set on HEK-293T [5], “Dde”; in the data set with HEK-293T [2], “Non-Toxic”. Besides, the concentration for half-maximal inhibition (IC50) in data set [1] stood at 24 nM.
In the case of `CN(C)c1cccc(NC(=O)c2noc3ccccc23)c1`, in data set [1], the IC50 was found to be 7400 nM. In addition, the Activity result in the data set with HEK-293T [2] is “Non-Toxic”.
On to `O=C(Nc1ccc2scnc2c1)c1noc2ccccc12`, for which the IC50 in data set [1] stood at 42 nM. The Activity entry in the data set with HEK-293T [2] is recorded as “Non-Toxic”.
Turning to `COc1ccccc1NC(=O)c1noc2ccccc12`, the half-inhibitory concentration (IC50) in data set [1] worked out at 5500 nM. The Activity result in the data set with HEK-293T [2] is “Non-Toxic”.
`COC(=O)c1ccc(O)c(NC(=O)COc2ccc(C34CC5CC(CC(C5)C3)C4)cc2)c1` showed an IC50 in data set [1] of 2600 nM. Besides, the Activity result in the data set with HEK-293T [2] was “Non-Toxic”.
For the compound `COc1ccc(NC(=O)c2noc3ccccc23)cc1`, the IC50 in data set [1] stood at 40 nM. In the data set on HEK-293T [2], the Activity entry is reported as “Non-Toxic”.
On the same counts, the results for `O=C(Nc1ccc(Cl)cc1)c1noc2ccccc12` are 41 nM and “Non-Toxic”.
Turning to `CC(=O)c1cccc(NC(=O)c2noc3ccccc23)c1`, the IC50 in data set [1] was determined as 640 nM. In addition, the Activity entry in the data set on HEK-293T [2] is “Non-Toxic”.
On to `O=C(Nc1cccc([N+](=O)[O-])c1)c1noc2ccccc12`, for which the IC50 in data set [1] stood at 480 nM. In the data set with HEK-293T [2], the Activity entry is “Non-Toxic”.
With `CCn1c2ccccc2c2cc(NC(=O)c3noc4ccccc34)ccc21`, the 50% inhibitory concentration (IC50) in data set [1] stood at 810 nM. Further, the Activity result with HEK-293T [2] is “Non-Toxic”.
